The structures appear in SMILES notation. Values after ≈ are worked out from the molar mass of the structure shown.

Data set [1] is described as follows: Clearance in rat at 0.2 mg/kg, iv. The format is ADME, organism-based. Details: dose 0.2 mg/kg, route intravenous. The note with it: in vivo.
Data set [2] in a line: Apparent permeability in human Caco2 cells. The note with it: Caco-2. The format is ADME, cell-based.
Data set [3] is described as follows: Volume of distribution at steady state in rat at 0.2 mg/kg, iv. It is filed as ADME, organism-based. Details: dose 0.2 mg/kg, route intravenous. The note with it: in vivo, read-out: Vdss.
Data set [4] is described as follows: Metabolic stability in rat liver microsomes at 2 uM after 45 mins by LC-MS analysis in presence of NADPH. It is filed as ADME, Microsome. As to conditions: read-out: Stability. Put shortly:
(§1)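 Test compound at 2 μM incubated with liver microsomes (human or rat), NADPH and buffer at 37 °C for 45 min; samples processed by precipitation, then LC-MS measured percent parent compound remaining.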
(In general: Microsomes from liver hold many membrane-bound enzymes, among them those of drug oxidation.)

Data set [5] can be described thus: Half life in rat at 0.2 mg/kg, iv. Details: dose 0.2 mg/kg, route intravenous. The format is ADME, organism-based. As to conditions: in vivo.
Data set [6] in a line: Oral bioavailability in dog at 1 mg/kg. The format is ADME, organism-based, Canis lupus familiaris. The note with it: in vivo.
Data set [7] in a line: Oral bioavailability in rat at 5 mg/kg administered as suspension. It is filed as ADME, organism-based. The note with it: in vivo. In short, it runs like this: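 Rats dosed orally at 5 mpk with compound given as a suspension; bioavailability reported as oral BA (suspension).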
A short description of data set [8]: Volume of distribution at steady state in dog at 1 mg/kg, iv. The format is ADME, organism-based, Canis lupus familiaris. Details: dose 1 mg/kg, route intravenous. As to conditions: in vivo, read-out: Vdss.
A short description of data set [9]: Metabolic stability in human liver microsomes at 2 uM after 45 mins by LC-MS analysis in presence of NADPH. As to conditions: read-out: Stability. The format is ADME, Microsome. Put shortly: as §1
Data set [10] in a line: Aqueous solubility of the compound in amorphous form at pH 6.5. It is filed as physicochemical. In short, it runs like this: (§2)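 Aqueous solubility measured at pH 6.5, expressed in µg/mL.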
Data set [11] is described as follows: Clearance in dog at 1 mg/kg, iv. It is filed as ADME, organism-based, Canis lupus familiaris. Further details: dose 1 mg/kg, route intravenous. The note with it: in vivo.
Data set [12] in a line: Half life in dog at 1 mg/kg, iv. The format is ADME, organism-based, Canis lupus familiaris. Further details: dose 1 mg/kg, route intravenous. The note with it: in vivo.
Data set [13] is described as follows: Oral bioavailability in rat at 0.2 mg/kg. The format is ADME, organism-based. The note with it: in vivo.
The nature of data set [14]: Aqueous solubility of the compound in crystalline form at pH 6.5. It is filed as physicochemical. As to conditions: aqueous medium. In short, it runs like this:
as §2

A short description of data set [15]: Lipophilicity, log P of the compound. The format is physicochemical. The note with it: octanol/water.
The mark [16] stands for this setting: aqueous medium, read-out: solubility.

Broadly, the clearance is the rate of elimination divided by the concentration. The low end stands for a low capacity for elimination, the high end for a high capacity for elimination. Usually Papp stands for a coefficient for how fast a substance crosses the barrier. By half-life is commonly meant how long it takes for the measured level to halve. Read a low half-life as fast loss. One may read the bioavailability as dose-corrected exposure relative to a reference, in per cent. A high value points to good availability. What is called solubility is the dissolved amount per volume that the medium holds. In general, logP refers to the decadic logarithm of the partition coefficient of the neutral form, usually between octanol and water. A low value points to lower lipophilicity. `Cc1ccc(C(=O)NCCO)cc1-n1cnc(OCc2ccc(F)cc2F)c(Cl)c1=O`: the clearance in data set [1] came out at 3.19 mL/min/kg; in data set [11], 1.59 mL/min/kg. For the same compound, the Papp in data set [2] amounted to 7.99 ×10⁻⁶ cm/s. In addition, the Vd in data set [3] came out at 1.32 L/kg; in data set [8] it was 0.986 L/kg. In addition, the results for the remaining at 0.75 h, 2 µM in data set [4] and in data set [9] were 97% and 99%, respectively. In addition, the half-life in data set [5] is 6.5 h; in [12] it was 8.7 h. For the same compound, the figures for the bioavailability in data set [6], in [7] and in data set [13] were 67%, 99% and 99%, respectively. Moreover, the solubility in [10] (setting [16]) stood at 51 µg/mL (≈ 113 µM); in data set [14], 23 µg/mL (≈ 51.1 µM). In data set [15], this compound registered a logP of 1.65.
For `Cc1ccc(C(=O)NCC(N)=O)cc1-n1cnc(OCc2ccc(F)cc2F)c(Cl)c1=O`, the remaining at 0.75 h, 2 µM in [4] and in data set [9] was 100% throughout. Also, the solubility in [10] (setting [16]) was 14 µg/mL (≈ 30.2 µM).
As for `Cc1ccc(C(=O)NC[C@@H](O)CO)cc1-n1cnc(OCc2ccc(F)cc2F)c(Cl)c1=O`, the figures for the remaining at 0.75 h, 2 µM in [4] and in data set [9] were 100% and 97%, respectively. The solubility in [10] (setting [16]) is 163 µg/mL (≈ 340 µM).
Consider `Cc1ccc(C(=O)NC[C@H](C)CO)cc1-n1cnc(OCc2ccc(F)cc2F)c(Cl)c1=O`, for which the values for the remaining at 0.75 h, 2 µM in [4] and in data set [9] were 85% and 96%, respectively. Besides, the solubility in data set [10] (setting [16]) was 94 µg/mL (≈ 197 µM).
With `Cc1ccc(C(=O)N[C@H](C)C(N)=O)cc1-n1cnc(OCc2ccc(F)cc2F)c(Cl)c1=O`, the remaining at 0.75 h, 2 µM was determined as 72% in data set [4] and 77% in [9]. Moreover, the solubility in [10] (setting [16]) worked out at 147 µg/mL (≈ 308 µM).
For `Cc1ccc(C(=O)NCCO)cc1-n1cnc(OCc2ccc(F)cc2F)c(C)c1=O`, the remaining at 0.75 h, 2 µM was found to be 99% in data set [4] and 84% in [9]. Moreover, the solubility in data set [10] (setting [16]) is 28 µg/mL (≈ 65.2 µM).
On the same counts, the results for `CCc1c(OCc2ccc(F)cc2F)ncn(-c2cc(C(=O)NCCO)ccc2C)c1=O` are 92%, 76% and 20 µg/mL (≈ 45.1 µM).
As for `Cc1ccc(C(=O)NCCO)cc1-n1cnc(OCc2ccc(F)cc2F)c(Br)c1=O`, the solubility result in data set [10] (buffer) is “Insoluble”.
In the case of `CNC(=O)c1ccc(C)c(-n2c(C)cc(OCc3ccc(F)cc3F)c(Br)c2=O)c1` [PH-797804], the Papp in data set [2] was determined as 15.9 ×10⁻⁶ cm/s. This compound also had a bioavailability in data set [7] of 9.3%. In addition, in data set [14], the concentration in solution (solubility) came to 10 µg/mL (≈ 21 µM). This compound came in with a log partition coefficient (logP) in data set [15] of 3.35.
